Experimental data of several laboratories.
Protocols differ between the studies behind these lines.
Target: Serine/threonine-protein kinase Nek9 (NEK9, Homo sapiens, UniProt Q8TD19)
Sequence (Q8TD19 1-979, as in one of the studies): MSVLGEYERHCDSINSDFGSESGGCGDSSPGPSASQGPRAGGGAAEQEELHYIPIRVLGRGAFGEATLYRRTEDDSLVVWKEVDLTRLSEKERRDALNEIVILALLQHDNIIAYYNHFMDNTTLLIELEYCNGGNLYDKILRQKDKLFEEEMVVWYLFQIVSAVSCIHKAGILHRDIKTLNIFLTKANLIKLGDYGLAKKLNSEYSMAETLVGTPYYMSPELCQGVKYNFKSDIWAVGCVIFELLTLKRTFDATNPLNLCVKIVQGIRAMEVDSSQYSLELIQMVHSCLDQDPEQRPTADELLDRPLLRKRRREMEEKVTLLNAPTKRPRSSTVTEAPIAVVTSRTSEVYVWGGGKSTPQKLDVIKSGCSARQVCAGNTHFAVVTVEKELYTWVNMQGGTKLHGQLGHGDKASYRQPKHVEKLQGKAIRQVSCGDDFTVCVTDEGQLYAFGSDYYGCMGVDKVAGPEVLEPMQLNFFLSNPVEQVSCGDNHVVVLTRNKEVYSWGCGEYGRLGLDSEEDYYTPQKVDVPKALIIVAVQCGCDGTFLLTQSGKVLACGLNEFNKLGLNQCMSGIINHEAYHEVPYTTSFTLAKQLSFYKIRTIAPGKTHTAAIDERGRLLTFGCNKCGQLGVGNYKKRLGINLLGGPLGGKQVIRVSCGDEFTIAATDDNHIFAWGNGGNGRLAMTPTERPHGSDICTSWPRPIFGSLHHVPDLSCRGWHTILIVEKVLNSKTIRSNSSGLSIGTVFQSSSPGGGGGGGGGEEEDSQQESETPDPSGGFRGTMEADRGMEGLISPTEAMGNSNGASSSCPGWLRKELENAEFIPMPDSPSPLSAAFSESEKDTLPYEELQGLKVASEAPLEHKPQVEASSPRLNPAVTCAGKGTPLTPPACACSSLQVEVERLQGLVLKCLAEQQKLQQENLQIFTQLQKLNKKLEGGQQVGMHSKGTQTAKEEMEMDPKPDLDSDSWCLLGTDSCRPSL

SMILES	test	setting	measurement	result
COc1cc(Nc2c(C#N)cnc3cc(OCCCN4CCN(C)CC4)c(OC)cc23)c(Cl)cc1Cl	cell-free assay	0.5 µM	remaining signal	94%
Cc1ccc(NC(=O)c2ccc(C)c(C(F)(F)F)c2)cc1C#Cc1nn(C2CCC(O)CC2)c2ncnc(N)c12 (centres unmarked)	cell-free assay	10 µM	remaining signal	59%
O=C(O)[C@@H]1[C@@H](Cn2nnc3ccccc3c2=O)CC[C@H]1C(=O)c1ccc(OCCC2CCOCC2)cc1	cell-free assay, competition with immobilised ligand	1 µM	remaining binding	100%
O=C1NC(=O)c2cc(Nc3ccc(F)cc3)c(Nc3ccc(F)cc3)cc21	cell-free assay	0.5 µM	remaining signal	107%
Nc1ncnc2occ(-c3ccc(NC(=O)Nc4cc(C(F)(F)F)ccc4F)cc3)c12	cell-free assay, inhibitor	20 µM	remaining signal	1.6%
Oc1cccc(-c2nc(N3CCOCC3)c3oc4ncccc4c3n2)c1	cell-free assay	0.5 µM	remaining signal	99.3%
Nc1c(C(=O)NCc2ccc(C(=O)NCCCC3CCCCC3)cc2)cnn1-c1ccccc1	cell-free assay, competition with immobilised ligand	0.1 µM	remaining binding	100%
CN1CC(Oc2cnc(C#N)cc2-c2ccn3nc(NC(=O)C4CC4)cc3c2)C1	enzyme activity, inhibitor	1 µM	inhibition	-3%
N[C@H]1CCN(c2nccc(-c3cnn4ncccc34)n2)C1	binding	1 µM	remaining binding	100%
CCCOc1ccc([C@@H]2[C@@H](C(=O)O)[C@H](c3ccc4c(c3)OCO4)CN2CC(=O)Nc2c(CC)cccc2CC)cc1	cell-free assay, competition with immobilised ligand	1 µM	remaining binding	100%
CCOc1cc(-c2nncn2C)ccc1Nc1ncc2cc(C)nc(NCC(C)(C)C)c2n1	enzyme activity, inhibitor, FRET	1 µM	inhibition	< 15%
CC(C)(C)c1nc(-c2cccc(NS(=O)(=O)c3c(F)cccc3F)c2F)c(-c2ccnc(N)n2)s1	enzyme activity, inhibitor, radiometric	1 µM	remaining activity	106%
COc1cc2ncnc(Nc3ccc(Oc4ccccc4)cc3C)c2cc1OC	enzyme activity, inhibitor	1 µM	inhibition	-2%
O=C(NS(=O)(=O)c1ccc(NCC2CCOCC2)c([N+](=O)[O-])c1)c1ccc(N2CCN(Cc3ccc(C(F)(F)F)cc3-c3ccc(Cl)cc3)CC2)cc1Oc1cnc2[nH]ccc2c1	cell-free assay, competition with immobilised ligand	1 µM	remaining binding	100%
CS(=O)(=O)CCNCc1ccc(-c2ccc3ncnc(Nc4ccc(OCc5cccc(F)c5)c(Cl)c4)c3c2)o1	cell-free assay	0.5 µM	remaining signal	100%
CNCc1ccccc1-c1csc([C@H](C)Nc2nc(C)nc3cc(OC)c(OC)cc23)c1	cell-free assay, competition with immobilised ligand	1 µM	remaining binding	100%
CC(C)(O)[C@H]1CC[C@H](Nc2ccc3ncc(-c4cccc(C(F)(F)F)c4)n3n2)CC1	enzyme activity, inhibitor	1 µM	remaining activity	79.5%
